Measured values reported in ChEMBL document CHEMBL1141857, “Lichen metabolites. 1. Inhibitory action against leukotriene B4 biosynthesis by a non-redox mechanism” (J Nat Prod, 1999).

How the values were obtained:
[1] = Prooxidant activity assessed as hydroxyl radical formation at 75 uM measured as malondialdehyde per mmol of deoxyribose by deoxyribose assay; format: functional
Outline: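 Final mixture: 2 mM 2-deoxy-D-ribose, 0.1 mM FeCl3, 30 mM KH2PO4-KOH pH 7.4, 75 μM compound, acetonitrile vehicle controls; 2 h at 37 °C with shaking. TCA and TBA added, heated 100 °C 15 min, butanol-extracted, A532 read. Calibrated against MDA from tetraethoxypropane; reported as μmol MDA/mmol deoxyribose, n = 3.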

PMNL = assay: Inhibition of LTB4 biosynthesis in A-23187-stimulated bovine PMNL cells; format: functional, cell-based; conditions: Bos taurus
Outline: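 Bovine PMNL (10^7 cells/mL) preincubated with compound 15 min at 37 °C, then stimulated with Ca-ionophore. LTB4 and 5-HETE released after 10 min quantified by reversed-phase HPLC. Inhibition = (1 − test/control) × 100, test n = 3, control n = 6–8. IC50 interpolated from log concentration–response plot using ≥4 concentrations spanning 50%.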

[2] = Inhibition of AAPH-induced lipid peroxidation in bovine brain phospholipid liposome; format: functional, tissue-based, Bos taurus
Outline: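 Bovine brain phospholipid liposomes (1 mg/mL final) in 30 mM KH2PO4-KOH buffer, pH 7.4, with 10 mM AAPH and test compound at variable concentrations (acetone vehicle). Incubated 1 h at 37 °C with shaking. BHT, HCl and TBA then added; TBA-reactive material extracted into butanol and read at 532 nm against an MDA standard.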

[3] = system: Radical scavenging activity; assay: Antioxidant activity assessed as DPPH radical scavenging activity at equimolar amount of compound; format: functional
Outline: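 Test compound and DPPH mixed at equal concentrations (each […] as printed) in acetone–PBS 1:1 v/v. DPPH reduction followed spectrophotometrically at 516 nm. Reciprocal DPPH concentration plotted against time; second-order rate constant taken from slope, mean of n = 3–6.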

Row | SMILES | IC50 (PMNL) [µM] | IC50 [2] [µM] | Activity [1] [µmol] | Activity [3] [M⁻¹ s⁻¹]
1 | O=C1c2c(O)cccc2Cc2cccc(O)c21 [ANTHRALIN] | – | 79 | – | 24.2
2 | COc1cc(C)c(C(=O)Oc2cc(C)c(C(=O)O)c(O)c2C)c(OC)c1C [DIFFRACTAIC ACID] | 8 | > 200 | 0.12 | < 1
3 | COC(=O)c1c(C)cc(O)c(C)c1O [ATRARIC ACID] | > 60 | > 200 | 1.43 | 5.95
4 | CC(=O)C1=C(O)C=C2Oc3c(C(C)=O)c(O)c(C)c(O)c3[C@@]2(C)C1=O [(+)-USNIC ACID] | 42 | > 200 | 1.47 | < 1
5 | COC(=O)c1c(C)cc(OC(=O)c2c(C)cc(O)c(C=O)c2O)c(C)c1O [ATRANORIN] | 6 | > 200 | 0 | 11.5

The next lines start with results.

Row | IC50 (PMNL) [µM] | IC50 [2] [µM] | SMILES | Activity [1] [µmol] | Activity [3] [M⁻¹ s⁻¹]
6 | 40 | > 200 | CCOC(=O)c1c(C)cc(O)c(C=O)c1O [ETHYL HEMATOMMATE] | 0.3 | 12.2
7 | 9 | > 200 | C=C1C(=O)O[C@@H](CCCCCCCCCCCCC)[C@@H]1C(=O)O [PROTOLICHESTERINIC ACID] | 0.08 | < 1
8 | 0.4 | 2 | CC(Cc1ccc(O)c(O)c1)C(C)Cc1ccc(O)c(O)c1 (centres undefined) [NORDIHYDROGUAIARETIC ACID] | 0.23 | > 100
9 | > 60 | > 200 | Cc1cc(OC(=O)c2c(C)cc(OC(=O)c3c(C)cc(O)cc3O)cc2O)cc(O)c1C(=O)O [GYROPHORIC ACID] | 0.12 | 3.63
